Assay results as given in ChEMBL document CHEMBL1124389, “Spermexatin and spermexatol: new synthetic spermidine-based siderophore analogues” (1989).

Tests used:
Assay type in all cases: functional
Vibrio cholerae [1] = assay: Compound (1 mM) was tested for the ability to stimulate growth of Vibrio cholera Lou 15 at 18 h
Escherichia coli [2] = assay: Compound (0.2 mM) was tested for the ability to stimulate growth of Escherichia coli UT 2300 at 18 h
Outline: (§1)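 Disk-diffusion growth-promotion assay on E. coli RW 193 (FepA+) or its FepA− derivative UT2300. Cells were seeded at 10⁴/mL into Luria agar containing the iron chelator EDDA. Siderophores were dissolved in ethanol at 50, 10, 1 or 0.2 mM, spotted onto sterile disks, and the ethanol was evaporated. Plates were incubated 18 h at 37 °C and scored for growth around the disks. A 10 mM FeCl₃ disk served as positive control.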

Escherichia coli [3] = assay: Compound (1 mM) was tested for the ability to stimulate growth of Escherichia coli RW 193 at 18 h; outline: as §1
Vibrio cholerae [4] = assay: Compound (10 mM) was tested for the ability to stimulate growth of Vibrio cholera Lou 15 at 18 h
Vibrio cholerae [5] = assay: Compound (10 mM) was tested for the ability to stimulate growth of Vibrio cholera 1510 at 18 h
Vibrio cholerae [6] = assay: Compound (0.2 mM) was tested for the ability to stimulate growth of Vibrio cholera 1510 at 18 h
Escherichia coli [7] = assay: Compound (10 mM) was tested for the ability to stimulate growth of Escherichia coli UT 2300 at 18 h; outline: as §1
Vibrio cholerae [8] = assay: Compound (0.2 mM) was tested for the ability to stimulate growth of Vibrio cholera Lou 15 at 18 h
Escherichia coli [9] = assay: Compound (1 mM) was tested for the ability to stimulate growth of Escherichia coli UT 2300 at 18 h; outline: as §1
Vibrio cholerae [10] = assay: Compound (1 mM) was tested for the ability to stimulate growth of Vibrio cholera 1510 at 18 h
Escherichia coli [11] = assay: Compound (0.2 mM) was tested for the ability to stimulate growth of Escherichia coli RW 193 at 18 h; outline: as §1
Vibrio cholerae [12] = assay: Compound (50 mM) was tested for the ability to stimulate growth of Vibrio cholera 1510 at 18 h
Escherichia coli [13] = assay: Compound (50 mM) was tested for the ability to stimulate growth of Escherichia coli RW 193 at 18 h; outline: as §1
Escherichia coli [14] = assay: Compound (10 mM) was tested for the ability to stimulate growth of Escherichia coli RW 193 at 18 h; outline: as §1
Escherichia coli [15] = assay: Compound (50 mM) was tested for the ability to stimulate growth of Escherichia coli UT 2300 at 18 h; outline: as §1
Vibrio cholerae [16] = assay: Compound (10 mM) was tested for the ability to stimulate growth of Vibrio cholera Lou 15 at 42h
Vibrio cholerae [17] = assay: Compound (50 mM) was tested for the ability to stimulate growth of Vibrio cholera Lou 15 at 18 h
Vibrio cholerae [18] = assay: Compound (0.2 mM) was tested for the ability to stimulate growth of Vibrio cholera Lou 15 at 42h
Vibrio cholerae [19] = assay: Compound (1 mM) was tested for the ability to stimulate growth of Vibrio cholera Lou 15 at 42h

## O=C(N[C@H]1COC(=O)[C@@H](NC(=O)c2cccc(O)c2O)COC(=O)[C@@H](NC(=O)c2cccc(O)c2O)COC1=O)c1cccc(O)c1O [ENTEROBACTIN]
Vibrio cholerae [1]
  Growth zone: 22 mm
Escherichia coli [2]
  Growth zone: 0 mm
Escherichia coli [3]
  Growth zone: 40 mm
Vibrio cholerae [4]
  Growth zone: 28 mm
Vibrio cholerae [5]
  Growth zone: 0 mm
Vibrio cholerae [6]
  Growth zone: 0 mm
Escherichia coli [7]
  Growth zone: 0 mm
Vibrio cholerae [8]
  Growth zone: 0 mm
Escherichia coli [9]
  Growth zone: 0 mm
Vibrio cholerae [10]
  Growth zone: 0 mm
Escherichia coli [11]
  Growth zone: 28 mm

## CN(O)C(=O)CCC(=O)N(CCCCNC(=O)c1cccc(O)c1O)CCCNC(=O)c1cccc(O)c1O [SPERMEXATOL]
Vibrio cholerae [12]
  Growth zone: 28 mm
Escherichia coli [2]
  Growth zone: 0 mm
Escherichia coli [13]
  Growth zone: 21 mm
Escherichia coli [3]
  Growth zone: 0 mm
Escherichia coli [14]
  Growth zone: 12 mm
Escherichia coli [15]
  Growth zone: 0 mm
Vibrio cholerae [16]
  Growth zone: 0 mm
Vibrio cholerae [5]
  Growth zone: 0 mm
Vibrio cholerae [17]
  Growth zone: 36 mm
Vibrio cholerae [6]
  Growth zone: 0 mm
Escherichia coli [7]
  Growth zone: 0 mm
Vibrio cholerae [18]
  Growth zone: 0 mm
Escherichia coli [9]
  Growth zone: 0 mm
Vibrio cholerae [19]
  Growth zone: 0 mm
Vibrio cholerae [10]
  Growth zone: 0 mm
Escherichia coli [11]
  Growth zone: 0 mm

## CN(O)C(=O)CCCC(=O)NCCCCN(CCCNC(=O)CCCC(=O)N(C)O)C(=O)CCCC(=O)N(C)O
Vibrio cholerae [12]
  Growth zone: 12 mm
Escherichia coli [2]
  Growth zone: 0 mm
Escherichia coli [13]
  Growth zone: 18 mm
Escherichia coli [3]
  Growth zone: 0 mm
Escherichia coli [14]
  Growth zone: 10 mm
Escherichia coli [15]
  Growth zone: 16 mm
Vibrio cholerae [16]
  Growth zone: 0 mm
Vibrio cholerae [5]
  Growth zone: 0 mm
Vibrio cholerae [17]
  Growth zone: 12 mm
Vibrio cholerae [6]
  Growth zone: 0 mm
Escherichia coli [7]
  Growth zone: 10 mm
Vibrio cholerae [18]
  Growth zone: 0 mm
Escherichia coli [9]
  Growth zone: 0 mm
Vibrio cholerae [19]
  Growth zone: 0 mm
Vibrio cholerae [10]
  Growth zone: 0 mm
Escherichia coli [11]
  Growth zone: 0 mm

## CC1OC(c2cccc(O)c2O)=NC1C(=O)NCCCN(CCCNC(=O)c1cccc(O)c1O)C(=O)C1N=C(c2cccc(O)c2O)OC1C (centres undefined) [VIBRIOBACTIN]
Vibrio cholerae [1]
  Growth zone: 32 mm
Vibrio cholerae [12]
  Growth zone: 0 mm
Escherichia coli [2]
  Growth zone: 0 mm
Escherichia coli [13]
  Growth zone: 0 mm
Escherichia coli [3]
  Growth zone: 0 mm
Escherichia coli [14]
  Growth zone: 0 mm
Escherichia coli [15]
  Growth zone: 0 mm
Vibrio cholerae [4]
  Growth zone: 32 mm
Vibrio cholerae [5]
  Growth zone: 0 mm
Vibrio cholerae [6]
  Growth zone: 0 mm
Escherichia coli [7]
  Growth zone: 0 mm
Vibrio cholerae [8]
  Growth zone: 32 mm
Escherichia coli [9]
  Growth zone: 0 mm
Vibrio cholerae [10]
  Growth zone: 0 mm
Escherichia coli [11]
  Growth zone: 0 mm

## CN(O)C(=O)CCC(=O)NCCCCN(CCCNC(=O)CCC(=O)N(C)O)C(=O)CCC(=O)N(C)O
Vibrio cholerae [1]
  Growth zone: 17 mm
Vibrio cholerae [12]
  Growth zone: 0 mm
Escherichia coli [2]
  Growth zone: 0 mm
Escherichia coli [13]
  Growth zone: 12 mm
Escherichia coli [3]
  Growth zone: 0 mm
Escherichia coli [14]
  Growth zone: 0 mm
Escherichia coli [15]
  Growth zone: 12 mm
Vibrio cholerae [4]
  Growth zone: 17 mm
Vibrio cholerae [5]
  Growth zone: 0 mm
Vibrio cholerae [17]
  Growth zone: 19 mm
Vibrio cholerae [6]
  Growth zone: 0 mm
Escherichia coli [7]
  Growth zone: 0 mm
Vibrio cholerae [8]
  Growth zone: 16 mm
Escherichia coli [9]
  Growth zone: 0 mm
Vibrio cholerae [10]
  Growth zone: 0 mm
Escherichia coli [11]
  Growth zone: 0 mm
